Most compounds without a hit are left out; they make up all but 3.7% or so of the library.
hERG protect: compounds protecting human hERG from proarrhythmic drug block. Q12809. CHO-hERG, FluxOR thallium flux, dofetilide IC70 present. activation (rescue from dofetilide block), less the hit threshold, % at 10 µM. hit rate 0.51% among 310,000;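 active = activation above the mean of controls blocked by dofetilide plus 5 SD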;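 note: thallium influx through hERG after potassium depolarization seen as dye fluorescence rise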
KCNK3 block: human KCNK3 channel inhibition, primary screen | O14649 | AID 602410 | hit rate 0.84% among 340,000 | CHO-KCNK3 thallium flux, FluxOR fluorescence; stronger effect = lower value | B-score at 10 µM;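 active = B-score under library mean minus 4 SD, starting fluorescence ratio at most library mean plus 5 SD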;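 note: more negative B-score means stronger inhibition of thallium flux through KCNK3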
Target sequence (O14649 whole entry, looked up): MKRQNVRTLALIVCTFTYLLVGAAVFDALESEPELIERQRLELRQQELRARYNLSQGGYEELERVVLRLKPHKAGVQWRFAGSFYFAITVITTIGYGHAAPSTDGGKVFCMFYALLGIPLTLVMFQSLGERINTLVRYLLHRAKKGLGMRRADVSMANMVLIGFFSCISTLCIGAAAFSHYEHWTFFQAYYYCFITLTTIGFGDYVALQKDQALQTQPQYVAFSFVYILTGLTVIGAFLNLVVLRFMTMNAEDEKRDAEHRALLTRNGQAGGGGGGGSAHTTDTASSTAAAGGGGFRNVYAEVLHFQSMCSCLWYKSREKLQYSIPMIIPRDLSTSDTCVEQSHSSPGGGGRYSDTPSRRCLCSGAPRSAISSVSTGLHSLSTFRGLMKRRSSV
KCNQ1 inh: inhibitors of human KCNQ1 potassium channel. B-score at 10 µM. AID 2642. CHO-K1 KCNQ1, FluxOR thallium flux fluorescence; stronger effect = higher value. P51787. hit rate 1.3% among 310,000;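 active = compounds whose thallium flux B-score, printed positive for inhibition, exceeds three library SD while starting fluorescence stays within three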;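 note: channel opened by potassium depolarization with thallium stimulus after 20 min compound exposure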
KCNQ1 act: human KCNQ1 channel potentiation or activation | P51787 | CHO-K1 KCNQ1, thallium flux FluxOR fluorescence; stronger effect = higher value | B-score at 10 µM | hit rate 0.35% among 310,000;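 active = fluorescence ratio B-score, a plate-corrected score, at least three library SD, with initial intensity B-score within 5 SD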
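assay system = KCNQ1-transfected CHO-K1 cells | medium = assay buffer with matched DMSO | probe or stimulus = depolarizing K+/Tl+ stimulus, K2SO4 and Tl2SO4 each 12.5 mM in 5x stock | dosing = single dose | incubation = dye 90 min, compound 20 min, room temperature | detection = kinetic FluxOR fluorescence, 10 s baseline plus 110 s post-stimulus | evaluation = ratio B score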
KCNK9 block: human KCNK9 channel inhibition; HEK293 KCNK9, FluxOR thallium flux fluorescence; stronger effect = lower value; B-score at 10 µM; hit rate 1.2% among 310,000;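 active = ratio B-score over 3 SD below the library mean, with starting fluorescence within 5 SD of its mean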;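 note: negative B-score means less thallium flux so channel inhibition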
Target sequence (Q9NPC2 whole entry, looked up): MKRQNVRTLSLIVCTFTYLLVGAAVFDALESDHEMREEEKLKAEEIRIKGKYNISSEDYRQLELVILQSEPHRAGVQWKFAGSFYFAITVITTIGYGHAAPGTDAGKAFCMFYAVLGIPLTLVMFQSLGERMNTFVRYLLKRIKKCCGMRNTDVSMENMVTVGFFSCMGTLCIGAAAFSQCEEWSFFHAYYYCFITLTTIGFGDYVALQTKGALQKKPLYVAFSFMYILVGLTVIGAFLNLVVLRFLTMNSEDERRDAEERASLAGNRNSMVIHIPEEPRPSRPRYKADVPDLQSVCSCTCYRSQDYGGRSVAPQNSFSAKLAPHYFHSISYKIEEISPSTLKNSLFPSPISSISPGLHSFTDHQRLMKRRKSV
Kir21 inh: inhibitors of mouse Kir2.1 inward-rectifier potassium channel. HEK293-Kir2.1, FluxOR thallium flux fluorescence; stronger effect = lower value. B-score at 10 µM. P35561. hit rate 0.85% among 310,000;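 active = fluorescence ratio B-score at or below minus 3 SD of library scores, with starting-brightness B-score within 2 SD, cut at about -4.2 in these data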;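 note: channel flux triggered by added potassium and thallium sulfate stimulus; B-score of peak minus minimum fluorescence over baseline after thallium stimulus; more negative B-score means stronger Kir2.1 block with less thallium influx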
Of the large screens only hits and unclear results are named; the others gave an inactive call.

Cc1cccc(N2CCN(C(=O)CNC(=O)Cc3ccccc3)CC2)c1C	none (no result: hERG protect, KCNQ1 inh, KCNQ1 act, KCNK9 block, Kir21 inh)
O=C(NCc1ccco1)c1ccc(N2CCCCC2)c([N+](=O)[O-])c1	none
O=C(CCNC(=O)c1ccc([N+](=O)[O-])cc1)Nc1cccc(S(=O)(=O)N2CCOCC2)c1	none (no result: hERG protect, KCNQ1 inh, KCNQ1 act, KCNK9 block, Kir21 inh)
O=C(NCc1cccc(Cl)c1)c1ccc(N2CC3CC(C2)c2cccc(=O)n2C3)c(NC(=O)c2cccnc2)c1 (stereo not drawn)	none
Cn1c(-c2sccc2OCc2ccc(Cl)cc2Cl)n[nH]c1=S	Kir21 inh -5.51
Cc1cc(Nc2ccc3c(c2)OCCO3)c2cc(Cl)ccc2n1	Kir21 inh -5.17
C(=N\N1CCN(Cc2ccccc2)CC1)/c1ccccc1	none
CCCN(CCC)Cc1c(C(=O)N/N=C/CCc2ccccc2)nnn1-c1nonc1N	none
CCc1nnc(NC(=O)CC23CC4CC(CC(Br)(C4)C2)C3)s1	none
CCCN(C(=O)Cc1coc2cc(OC)ccc12)C1CCS(=O)(=O)C1 (stereo not drawn)	none (no result: hERG protect, KCNQ1 inh, KCNQ1 act, KCNK9 block, Kir21 inh)
CC(C)OC(=O)CSc1nnc(CNc2cccc(Cl)c2)n1C	none
CC1(C)C=Cc2cc(-c3coc4cc(O)cc(O)c4c3=O)cc(O)c2O1	none
CCOC(=O)c1oc2ccc(S(=O)(=O)n3nc(-c4ccccc4)cc3N)cc2c1C	none
CC1=NN(c2ccccc2)C(=O)/C1=C/c1c(O)n(-c2ccc(F)c(Cl)c2)[nH]c1=O	KCNQ1 act 12 (no result: KCNK3 block)
Cc1oc(-c2ccccc2F)nc1CSCC(=O)NCc1ccc2c(c1)OCO2	none
CC(=O)c1ccc(NC(=S)NC(=O)c2c(Cl)c(C)nn2C)cc1	KCNQ1 act 11
Nn1c(Cc2cccc3ccccc23)nnc1SCCOc1ccc(F)cc1	KCNK9 block -7.86
CCOC(=O)c1cc(-c2ccc(F)cc2)n(CCC(=O)NC2CCN(Cc3ccccc3)CC2)c1C	Kir21 inh -4.6
CCN(CC)C(=O)/C=C/c1ccccc1	none (no result: hERG protect, KCNQ1 inh, KCNQ1 act, KCNK9 block, Kir21 inh)
CCOc1ccc(CCNC(=O)COC(=O)c2ccc(OC(C)C)cc2)cc1OCC	none
Cc1ccc(NC(=O)c2cc(N3C(=O)C=CC3=O)ccc2N2CCOCC2)cc1Cl	none
COc1ccc(CC(=O)NC(C)c2nnc(SCCOc3ccc(OC)cc3)n2C)cc1 (stereo not drawn)	Kir21 inh -4.27
CN(C)CCCNS(=O)(=O)c1ccc(NC2CCCCCC2)c([N+](=O)[O-])c1	KCNQ1 inh 8
O=[N+]([O-])c1cccc(/C=C/C=N/Nc2nc(N3CCCCC3)nc(N3CCCCC3)n2)c1	KCNQ1 inh 6
O=C1OC(CO)CN1Cc1ccccc1 (stereo not drawn)	none
Cc1ccc(NCCC(=O)c2cccc([N+](=O)[O-])c2)c(C)c1	none
COc1cc(CCC(=O)N2CCN(c3cccc(C)c3C)CC2)cc(OC)c1OC	none
Cc1ccc(S(=O)(=O)Nc2ccccc2-c2ccccc2NS(=O)(=O)c2ccc(C)cc2)cc1	KCNQ1 inh 7
COc1cc(/C=N/NC(=O)C23CC4CC(CC(C4)C2)C3)cc(Br)c1O	none
O=C(NC1CCN(C(=O)N2c3ccccc3Sc3ccccc32)CC1)c1ccco1	none
Cc1cc(C)c(NC(=O)CNC(=O)c2ccc3ncsc3c2)c(C)c1	none (no result: hERG protect, KCNQ1 inh, KCNQ1 act, KCNK9 block, Kir21 inh)
O=C(CC1C(=O)NCCN1CCCc1ccccc1)NCCc1ccccc1Cl (stereo not drawn)	none
CCOc1ccccc1NC(=S)NC(=O)c1ccco1	KCNQ1 act 11
N#C/C(=C\c1ccccc1)C(=O)N(c1ccccn1)C1CCCCC1	Kir21 inh -10.5
Cc1ccc(OCC(=O)NC(=S)Nc2ccc(Br)cn2)cc1	hERG protect 12, KCNQ1 act 9
Cn1c2ccccc2c2c(C(=O)NCc3ccco3)cn(C3CCCCC3)c(=O)c21	none
COc1ccc(-n2ncc3c2CC(C)(C)CC3NC(=O)CCn2cncn2)cc1 (stereo not drawn)	none
Clc1ccc(CNc2ncnc3[nH]ncc23)c(Cl)c1	none (no result: hERG protect, KCNQ1 inh, KCNQ1 act, KCNK9 block, Kir21 inh)
CCOC(=O)c1ccc2c(c1)n(CC)c(/C=C/Nc1ccccc1)[n+]2CC	KCNQ1 inh 13
COc1ccc(C(=O)NCC2CCCCC2)cc1S(=O)(=O)N1CCOCC1	none (no result: hERG protect, KCNQ1 inh, KCNQ1 act, KCNK9 block, Kir21 inh)
CCOC(=O)/C(=N/Nc1ccc(Br)cc1)N1CC(C)OC(C)C1 (stereo not drawn)	KCNK3 block -8.7 (no result: hERG protect, KCNQ1 inh, KCNQ1 act, KCNK9 block, Kir21 inh)
CCCn1c2ccccc2c2cnn(CC(=O)NCCCN3CCN(c4ccccc4)CC3)c(=O)c21	Kir21 inh -4.57
COc1cccc(CN(C)CC(=O)Nc2ccccc2N2CCOCC2)c1OC	hERG protect 5.1
CC(NC(=O)C1CCCC1)c1ccc(Br)cc1 (stereo not drawn)	hERG protect 5.5
NC(=O)C1CCN(C(=O)CCNS(=O)(=O)c2ccccc2F)CC1	none (no result: hERG protect, KCNQ1 inh, KCNQ1 act, KCNK9 block, Kir21 inh)
COc1cc(CNCCCN2CCOCC2)cc(Br)c1OCc1ccc(Cl)cc1	Kir21 inh -8.18
CC1=CC(C)(C)N2C(=O)C3(C(C#N)=C(N)Oc4cc(O)ccc43)c3cccc1c32 (stereo not drawn)	KCNQ1 inh 6
Cc1ccc(S(=O)(=O)CC(O)COc2ccc(F)cc2Cl)c(C)c1 (stereo not drawn)	Kir21 inh -6.1
COC(=O)c1ccc(NN=Nc2ccc(C)cc2)cc1	hERG protect 5.1
CC#CC(=O)N1CCCC(C(=O)c2ccc(SC)cc2)C1 (stereo not drawn)	none
COc1ccc(NC(=O)CSCC(=O)Nc2ccc(S(=O)(=O)N3CCCCC3)cc2)cc1	none
Cc1nc2c(c(C)nn2-c2ccccc2)c(C)c1CCC(=O)Nc1ccc(CN2CCCC2)cc1	Kir21 inh -9
O=C(CCNC(=O)c1ccc(Cl)cc1)NCC(c1ccco1)N1CCCCC1 (stereo not drawn)	none
O=C(CSc1nc2nc(-c3cccs3)cc(C(F)(F)F)c2c(=O)[nH]1)Nc1ccc(F)c(F)c1	KCNQ1 inh 7
Cc1ccc(S(=O)(=O)NN2C(=O)/C(=C/c3ccc(C(=O)O)cc3)SC2=S)cc1	none
Cc1ccc(C)c(NC(=S)NNC(=O)c2csc3c2CCC(C)C3)c1 (stereo not drawn)	hERG protect 6.8, KCNQ1 act 19
CC(CN1CCN(Cc2ccccc2)CC1)OC(=O)c1ccco1 (stereo not drawn)	none
COc1cc(C(=O)NNC(=O)c2ccccc2OCc2c(C)noc2C)cc(OC)c1OC	none (no result: hERG protect, KCNQ1 inh, KCNQ1 act, KCNK9 block, Kir21 inh)
c1ccc(-c2ccccc2OCCCN2CCCC2)cc1	Kir21 inh -4.2
CCOc1cc(CNCCO)cc(Br)c1OCc1ccc(Cl)cc1Cl	KCNK9 block -7.8, Kir21 inh -13

Compound activity as filed in PubChem.
